# Screening data as filed in PubChem BioAssay.
# Rows were chosen to be rich in hits. Some 11% of all compounds tested hit in one or more screens of this group.
# RORa activator = activators of orphan receptor RORA, primary screen, cell-based, luminescence | Nuclear receptor ROR-alpha (Homo sapiens), P35398 | CHO-K1 Gal4-RORA LBD luciferase reporter; percent increase over mock-subtracted basal signal | activation, % at 10 µM | actives 1.5% (n = 65,000) | AID 560, 2006;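 active = activation above the mean of all tested compounds plus 3 SD, cut at about 49% in these data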;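 note: 0% = DMSO-treated RORA cells and 100% = added signal equal to DMSO minus mock-transfected cells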
# M1 ag = M1 muscarinic receptor agonists, primary screen, CHO-M1 cells, Fluo-4 calcium, agonist mode. AID 626, 2007. B-score at 10 µM. actives 3% (n = 64,000). Fluo-4 calcium fluorescence; stronger effect = higher value. Muscarinic acetylcholine receptor M1;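 active = fluorescence rise, raw or as B-score row- and column-corrected plate score, outside the 99.7% band of its plate's samples, either direction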
# D1 allo mod = D1 CRE-luciferase signal change, two-sided – cell-based, HEK293 D1, dopamine EC30, D1 allosteric modulator project, primary screen | dopamine EC30 potentiation; actives deviate in either direction | B-score at 10 µM | actives 5.9% (n = 58,000) | D(1A) dopamine receptor (Homo sapiens), P21728;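 active = luminescence count or its row- and column-corrected plate score outside the 99.7% band of the plate's sample wells, on either side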
# Target sequence (P21728 whole entry, looked up): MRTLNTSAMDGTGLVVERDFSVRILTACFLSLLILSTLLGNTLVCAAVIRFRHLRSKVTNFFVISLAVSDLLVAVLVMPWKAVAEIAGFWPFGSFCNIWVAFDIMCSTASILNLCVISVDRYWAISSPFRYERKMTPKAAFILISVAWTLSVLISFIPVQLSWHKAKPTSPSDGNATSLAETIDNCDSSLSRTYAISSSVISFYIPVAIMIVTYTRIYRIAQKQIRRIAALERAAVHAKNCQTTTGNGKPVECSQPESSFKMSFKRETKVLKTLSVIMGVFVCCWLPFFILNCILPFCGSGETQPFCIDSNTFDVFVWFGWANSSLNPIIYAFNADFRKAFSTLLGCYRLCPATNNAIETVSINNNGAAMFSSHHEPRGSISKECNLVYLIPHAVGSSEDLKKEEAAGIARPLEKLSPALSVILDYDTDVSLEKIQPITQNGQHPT
# SF-1 act = activators of human SF-1, primary screen, cell-based, CHO-K1, Gal4-SF-1 LBD, luciferase luminescence; CHO-K1 Gal4-SF-1 LBD luciferase reporter; % increase over DMSO SF-1-specific signal; actives 1.9% (n = 65,000); Steroidogenic factor 1 (Homo sapiens), Q13285; activation, % at 10 µM;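 active = activation above the mean activation of all tested compounds plus 3 SD, cut at about 50% in these data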
#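 Assay system: CHO-K1 cells co-transfected with Gal4 DBD–human SF-1 LBD, 5xGal4 luciferase reporter; doses: 10 µM only; incubation: 20 h compound exposure at 37 °C after 1 h cell settling; signal: luciferase light emission; evaluation: percent activation versus DMSO; repeats: one test per compound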
# M1 antag = antagonists of rat M1 muscarinic receptor; CHO-M1 cells, Fluo-4 calcium, ACh EC80 antagonist mode; stronger effect = lower value; Muscarinic acetylcholine receptor M1 (Rattus norvegicus), P08482; actives 3.4% (n = 64,000); B-score at 10 µM;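 active = calcium fluorescence response, raw or row-and-column corrected B-score, differing from the plate sample mean either way at a set confidence level, mostly lower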
# mHtt clearance = clearance of mutant huntingtin inclusions, primary screen, imaging, HeLa Exon1htt(103Q)mCFP, confocal imaging; inhibition, % at 1.5 µM; actives 0.42% (n = 47,000); AID 853, 2007; aggregate imaging; zero = plate's median compound well;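 active = inhibition of aggregate fluorescence above about 70%, also judged a hit by eye on the cell image, limit read from the data, passing the limit was not always enough; inconclusive = no rule stated for this call; inactive = not judged a hit on image review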;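 note: cells exposed to compound for three days before fixation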
# M1 agonist conf = rat M1 muscarinic receptor agonists, confirmation, CHO-M1 cells, Fluo-4 calcium, duplicate retest; Fluo-4 calcium fluorescence, agonist mode; actives lie on both sides; shares compounds with M1 ag; actives 19% (n = 1,700); fluorescence change (max-min) at 10 µM;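 active = fluorescence change differs from the solvent-only DMSO control mean at a set confidence level in both duplicate runs; inconclusive = differs from solvent-only control mean in just one of two runs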;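 note: an EC20 dose of acetylcholine follows compound addition during the same imaging run; raw fluorescence intensity difference in instrument units with no normalization to controls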
# M4 ag counter = agonist activity at rat M4 receptor, confirmation, counter-screen for M1 allosteric modulator project, cell-based, agonist mode; CHO M4/Gqi5 cells, Fluo-4 calcium fluorescence; actives lie on both sides; shares compounds with M1 ag; actives 9% (n = 1,700); fluorescence change (max-min) at 10 µM;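 active = fluorescence change differing from the plate's solvent-only control wells at 99.7% confidence in both duplicates, whether higher or lower; inconclusive = differs from solvent controls in only one of two duplicates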
# * hit, by the source's call; ? = inconclusive; · = no result shown.
SMILES,RORa activator,M1 ag,D1 allo mod,SF-1 act,M1 antag,mHtt clearance,M1 agonist conf,M4 ag counter
CCOc1cc(CNCC2CCCO2)cc(Br)c1OCC(N)=O (configuration not stated),-3,0.37,0.00044,-3,-0.5,-84,·,·
CC(C)OC(=O)c1c2nc3ccccc3nc2n2c1[nH]c(=O)c1ccccc12,27,7.9*,0.11,-8,0.4,·,73*,113
CCOC(=O)c1sc2nc(N3CCOCC3)c3c(c2c1N)CCCC3,-5,-0.057,1.2,-7,0.76,·,·,·
Cc1nc2ncnn2c(N2CCCC(C(=O)Nc3ccc4c(c3)CCC4)C2)c1C (configuration not stated),6,-1.1,-0.94,1,-0.59,·,·,·
COc1ccc(-c2cc(C(F)(F)F)nc(SCCC(=O)N3CCOCC3)n2)cc1,24,-0.67,1.9,-8,1.5,3,·,·
COC(=O)COc1cc(C)cc2oc(=O)c(CC(=O)OC)c(C)c12,-9,3.1*,-0.26,-11,0.042,-26,?,-33
CCOC(=O)N1CCC(NC(=O)C2CCCN(Cc3nc(-c4cccc(Cl)c4)oc3C)C2)CC1 (configuration not stated),-63,10*,-2.3,-58,-4.4*,·,-5.4,-56
CCN1CCN(c2nc(C)nc3c2sc(=S)n3C)CC1,-24,-2.6*,0.44,-8,-0.2,38,-11,-24
COc1ccc2c(c1OC)C(=O)N1c3ccccc3C(=O)N(c3ccccc3F)C21 (configuration not stated),-25,9.3*,-2.7,15,0.095,·,-26*,-92*
Cc1cc(C)n(-c2nncc(-c3ccccc3)n2)n1,8,·,-0.018,10,·,·,·,·
O=C(C1CC1)N1CCc2cc(Br)cc(S(=O)(=O)N3CCOCC3)c21,10,3*,0.56,8,0.076,-64,-4.8,-20
O=C(Nc1nc2nc(-c3ccccc3)cc(-c3ccccc3)n2n1)c1ccco1,-8,3.8*,-2.5*,3,0.021,40,-24*,-57
CCc1ccc(S(=O)(=O)NCc2cn3ccsc3n2)s1,3,3.3*,0.86,-10,0.55,·,-0.7,-45
O=C(N1CCCC1)n1c(Cc2ccccc2)nc2ccccc21,6,6.4*,-0.005,6,1.4,·,?,-82*
O=C(CCCc1nc(-c2ccc(Cl)cc2)no1)N1CCOCC1,3,-2.5*,-1.4,5,-0.65,20,?,-90*
CC1=CCC2C(=O)N(c3ccc(C)c(Br)c3)C(=O)C2C1 (configuration not stated),12,-0.018,0.092,5,-0.43,20,·,·
O=C(Nc1cccc(S(=O)(=O)c2cccc(NC(=O)C3CC3)c2)c1)C1CC1,1,2.8*,-0.23,-15,0.56,60,-9.3,-14
OCCOCCn1c2ccccc2c2ccccc21,29,0.78,-0.26,0,-0.034,·,·,·
CCN1C(=O)c2ccccc2S(=O)c2ccc(C(=O)N3CCCCCC3)cc21 (configuration not stated),12,-0.12,1.1,8,-2.3,-3,·,·
COc1ccc(S(=O)(=O)N(CCN2CCOCC2)Cc2cc(OC)ccc2OC)cc1,2,-0.068,1.1,-10,-0.072,-53,·,·
CCc1nnc(NC(=O)C(C)Sc2ccccc2)s1 (configuration not stated),-12,1.2,1.6,-21,-1.8,23,·,·
CCOC(=O)N1CC=C2C(C#N)=C(N)C(C#N)(C#N)[C@H](c3ccccc3OCC)[C@H]2C1,16,-0.013,-0.79,-2,1.6,33,·,·
